Screens as filed in PubChem BioAssay.
Shown are actives, neighbours in structure and some others; about 2% of the full set was active somewhere.
HSP90 refold inh: HSP90 inhibitors, primary screen, cell lysate, luminescence; 290,000 compounds, 0.91% hits; Rabbit reticulocyte lysate, luciferase refolding luminescence, 3 h; inhibition, % at 5.6 µM; AID 1789, 2009;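 active = inhibition above the screen-wide mean plus 3 SD, computed separately per campaign, cut at about 16% in these data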;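 note: 0% = DMSO wells and 100% = 60 µM geldanamycin wells; inhibitors lower the luminescence because luciferase stays unfolded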
STAT3 inh-1: IL-6 driven STAT3 reporter inhibitors, primary screen, U3A cells, luciferase, luminescence, MLSCN library. IL-6 STAT3-luciferase reporter; host cell line lacks STAT1. inhibition, % at 5.5 µM. 190,000 compounds, 0.89% hits. AID 862, 2007;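 active = inhibition above the mean inhibition across all screened compounds plus 3 SD, cut at about 44% in these data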;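 note: 0% = DMSO only wells and 100% = 100 µM nifuroxazide control wells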
STAT3 act: IL-6 driven STAT3 reporter potentiators, primary screen, U3A cells, luciferase, luminescence, MLSCN library; IL-6 STAT3-luciferase reporter; 100% = signal with IL-6 EC80 alone; activation (% of control), % at 5.6 µM; 190,000 compounds, 0.91% hits;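 active = activation above the screen-wide mean of compound activation plus 3 SD, cut at about 130% in these data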;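 note: 0% = background luminescence of wells with medium and substrate only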
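Test system: STAT3-luciferase reporter U3A cells; Detection: reporter luminescence signal; Times: 1 h compound pre-exposure, 6 h IL-6 stimulation, 37 °C; Benchmarks: IL-6-only high control; Also added: IL-6 stimulus at 33 ng/mL final.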
STAT1 blocker: STAT1 signaling inhibitors, primary screen, cell-based, HTS, luciferase reporter | AID 920, 2007 | 200,000 compounds, 0.35% hits | inhibition, % at 5.5 µM | NIH 3T3 STAT1-luciferase reporter, IFN-gamma, luminescence;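 active = inhibition above a set limit, the mean inhibition across all tested compounds plus 3 SD, cut at about 34% in these data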;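 note: 0% = IFN-gamma with DMSO and 100% = IFN-gamma with 300 µM nifuroxazide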
STAT3 inh-2: STAT3 reporter inhibitors, retest of hits, confirmation, U3A cells, luciferase, luminescence. inhibition, % at 5.7 µM. shares compounds with STAT3 inh-1. 1,200 compounds, 45% hits. IL-6 STAT3 luciferase reporter; cell line lacks STAT1;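 active = inhibition above the hit cutoff computed for the primary STAT3 screen, cut at about 44% in these data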;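 note: 0% = IL-6 plus DMSO and 100% = IL-6 plus nifuroxazide control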
NFkB inh 2: NF-kB reporter inhibitors in human cells, confirmation, counter-screen for STAT3 inhibitor project, cell-based, HEK293T, luciferase, TNF-alpha stimulus; shares compounds with STAT3 inh-1; TNF-alpha induced; inhibition, % at 5.7 µM; 1,200 compounds, 36% hits; AID 1308, 2008;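 active = inhibition above the mean of solvent-only control wells plus 3 SD, cutoff set per campaign, cut at about 13% in these data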;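 note: 0% = TNF-alpha with DMSO and 100% = TNF-alpha with MG high control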
STAT1 inh STAT3c: STAT1 reporter inhibitors, IFN-gamma induced, confirmation, counter-screen for STAT3 inhibitor project, cell-based, NIH 3T3, luciferase luminescence | shares compounds with STAT3 inh-1 | NIH 3T3 STAT1-luciferase reporter | inhibition, % at 5.7 µM | 1,200 compounds, 27% hits | AID 1317, 2008;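 active = inhibition above the mean plus 3 SD of solvent-only control wells, limit set per screening run, cut at about 16% in these data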;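 note: 0% = DMSO with IFN-gamma and 100% = nifuroxazide control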
* hit, by the source's call; / = no result shown.

SMILES	HSP90 refold inh	STAT3 inh-1	STAT3 act	STAT1 blocker	STAT3 inh-2	NFkB inh 2	STAT1 inh STAT3c
O=C(CCl)Nc1cc(-c2ccccc2)nn1-c1ccccc1	7.3	47.7*	61.9	10.6	28.8	-6.8	-23.8
Cn1c(C(C#N)C(=O)Cc2cccc3ccccc23)nc2ccccc21 (configuration not stated)	-1.1	4.4	101.7	-2.9	/	/	/
O=C(CNC(=O)c1ccccn1)N=Nc1c(O)[nH]c2ccccc12	4.0	/	/	/	/	/	/
Fc1ccccc1CSCc1nc2ccccc2[nH]1	0.7	-17.8	118.2	-33.8	/	/	/
CC1=Nc2cc(C(=O)NCC3CCCO3)ccc2Sc2ccc(C)cc21 (configuration not stated)	-4.9	/	/	/	/	/	/
Cc1ccc(Cn2ncc3c(N4CCN(Cc5ccc(Cl)cc5)CC4)ncnc32)cc1	-1.0	53.9*	54.0	1.3	48.8*	25.0*	3.0
CS(=O)(=O)N(CC(=O)N/N=C/c1cccc2c1OCCO2)c1ccccc1Br	-1.1	-2.4	102.2	4.5	/	/	/
O=C(CN(C(=O)C1CSC(=O)C1)c1ccc(F)cc1)NCc1ccc2c(c1)OCO2 (configuration not stated)	2.4	/	/	/	/	/	/
CCOc1ccc2nc3sc(C(=O)N4CCOCC4)c(N)c3cc2c1	-8.4	56.3*	52.9	16.9	1.5	-6.1	-8.1
COc1ccc(OCC(=O)Nc2ccc(N3CCN(C(=O)c4ccco4)CC3)cc2)cc1	0.7	12.1	95.4	-12.8	/	/	/
COc1ccc2nc(-c3ccccc3)[nH]c2c1	15.1	34.3	73.8	-45.3	/	/	/
CCCn1c(CN(C)Cc2ccccc2)nc2c1c(=O)n(C)c(=O)n2C	-4.4	46.0*	64.1	20.1	28.5	4.4	14.3
COc1ccc(Cl)cc1S(=O)(=O)N1CCC(C(=O)N2CCOCC2)CC1	-3.4	/	/	/	/	/	/
CCOC(=O)CNC(=O)c1sc(NC(=O)c2ccccc2)nc1C	12.6	-2.6	103.0	-2.3	/	/	/
O=[N+]([O-])c1ccc(N/N=C/c2c[nH]c3ccccc23)cc1	2.9	47.8*	67.7	-8.7	25.8	8.1	-9.8
O=C(c1ccc(CNS(=O)(=O)c2ccccc2)cc1)N1CCN(Cc2ccccc2)CC1	2.1	44.4*	66.4	3.4	27.6	5.5	-16.2
CCOc1cccc2cc(-c3cn4cc(C)ccc4n3)c(=O)oc12	2.6	69.1*	43.3	-45.5	39.3	-17.4	-81.6
CCC(=O)N1CCN(c2ccc(NC(=O)c3cc4ccccc4o3)cc2Cl)CC1	0.6	49.0*	61.1	8.1	34.3	-3.0	-13.6
C=CCn1c(SCC(=O)Nc2ccc(O)cc2)nc2sc(CC)cc2c1=O	-2.8	/	/	/	/	/	/
CNc1nc2c(c(=O)n(C)c(=O)n2C)n1Cc1ccccc1	0.8	54.9*	59.4	16.0	34.4	13.3*	18.1*
Cc1ccnc(SCC(=O)Nc2sc3c(c2C#N)CCCC3)n1	0.3	71.9*	39.3	14.8	56.9*	15.3*	16.9*
Cn1nc(C(C)(C)C)cc1C(=O)NCc1ccc(N2CCCC2=O)cc1	2.0	58.9*	54.3	22.0	62.8*	29.2*	33.0*
O=C(Oc1ccccc1N1C(=O)C2CCCCC2C1=O)c1ccccc1 (configuration not stated)	2.7	67.8*	50.0	12.4	45.6*	3.9	-15.9
COC(=O)c1ccccc1NC(=O)CNc1cc(OC)c(OC)cc1C	-4.8	51.0*	57.7	24.3	65.2*	17.5*	25.9*
CCn1c(=S)sc2c(=O)n(CC(=O)Nc3cccc(Cl)c3)c(C)nc21	1.7	/	/	/	/	/	/
SMILES	HSP90 refold inh	STAT3 inh-1	STAT3 act	STAT1 blocker	STAT3 inh-2	NFkB inh 2	STAT1 inh STAT3c
COc1ccc(/C=C/C(=O)Oc2ccc(C)cc2)cc1	-2.5	/	/	/	/	/	/
COc1ccc2c(c1)c(CC(=O)Nc1cccc(S(N)(=O)=O)c1)c(C)n2C(=O)c1ccc(Cl)cc1	4.1	/	/	/	/	/	/
CCCOC(=O)c1c(NC(=O)C2C3C=CC(C3)C2C(=O)O)sc2c1CCC(C)C2 (configuration not stated)	-1.5	-4.3	107.7	-15.6	/	/	/
Cc1sc2ncnc(NCCc3ccc(S(N)(=O)=O)cc3)c2c1C	-1.5	73.5*	38.9	30.4	79.7*	28.9*	29.7*
O=[N+]([O-])c1ccc2nc(-c3ccc(OC(F)F)cc3)cn2c1	16.8*	65.7*	45.9	-21.2	36.4	-30.0	-87.0
Fc1ccc(Sc2ccccc2CNC2=NCCN2)cc1	-5.5	46.0*	62.6	12.7	29.2	-7.2	13.4
N#Cc1c(NC(=O)c2ccccc2)sc2c1CCCCC2	7.2	52.5*	57.5	-20.0	5.0	-25.3	-146.9
O=C(OCc1csc(-c2ccccc2)n1)c1ccc(O)cc1	1.8	6.5	95.2	-52.2	/	/	/
COc1ccc(CCNc2cc(N3CCN(C(=O)c4ccccc4F)CC3)ccc2[N+](=O)[O-])cc1OC	-3.6	69.1*	45.2	8.1	84.3*	36.8*	18.7*
COc1cc(CSc2nnnn2-c2ccc(C)cc2)cc(OC)c1OC	0.1	68.7*	45.8	22.0	70.3*	26.4*	21.6*
COc1ccc(CCNc2ncnc3sccc23)cc1OC	-5.6	88.9*	29.0	23.5	88.8*	39.6*	31.4*
CCCc1[nH]n(-c2nc3ccccc3s2)c(=O)c1C=NCCCOC	2.2	/	/	/	/	/	/
O=c1[nH]c(/C=C2\C=Nc3ccccc32)c(O)n1Cc1ccccc1F	13.3	11.1	93.7	1.7	/	/	/
C=CCOc1ccccc1CNc1cccc(F)c1	-3.6	-13.8	108.9	0.2	/	/	/
O=C(NC1c2ccccc2-c2ccccc21)N1CCCCC1	1.1	51.7*	61.3	-1.5	34.9	17.2*	3.2
CCOC(=O)c1n[nH]c2ccccc12	1.1	15.9	90.2	-9.8	/	/	/
Oc1oc(-c2ccccc2)nc1/C=N/c1nccs1	-1.8	20.9	84.0	-15.5	/	/	/
Fc1ccc(-c2nnc(-c3ccc(Cl)cc3Cl)o2)cc1	0.1	70.4*	45.4	11.5	36.8	5.7	-65.5
CC(=O)C1=C(c2ccccc2)NC(=O)NC1c1ccccc1 (configuration not stated)	1.4	/	/	/	/	/	/
COc1ccc(NS(=O)(=O)c2ccc(NC(=O)c3ccc(N(C)S(C)(=O)=O)cc3)cc2)c(OC)c1	-1.2	73.1*	38.4	16.2	84.4*	26.0*	23.5*
